The IC50 is the concentration that gives 50% inhibition. High values mean weaker potency, low ones greater potency. The term inhibition denotes the percentage by which the read-out fell short of the control. High values mean a response far below the control, low ones a response near the control.

Assay [1] can be described thus: Cytotoxicity against human WS1 cells by thymidine incorporation assay. Type of assay: cell-based. The method, boiled down:
(§1)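 Cells (3000/well) were plated in IMDM (HCT-116), RPMI 1640 (HCT-15) or MEM (WS-1), each with L-glutamine, 10% FBS and 0.1% penicillin-streptomycin. Compounds in DMSO (1% in all wells) were added after about 6 h and left for 72 h, with 3H-thymidine pulsed for the last 16 h. Uptake was scintillation-counted against DMSO controls. IC50 came from four-concentration curves, three experiments in quadruplicate.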
For orientation: Incorporation of labelled thymidine or its analogues reports DNA synthesis.

Assay [2] has as its system HCT-116. In words: Cytotoxicity against multidrug-resistant human HCT116 cells by thymidine incorporation assay. Type of assay: functional, cell-based. The method, boiled down:
as §1

Assay [3] relates to HCT-15. In words: Cytotoxicity against multidrug-resistant human HCT15 cells by thymidine incorporation assay. Format: functional, cell-based. In a few lines:
as §1

Assay [4] deals with HCT-15. In words: Cytotoxicity against multidrug-resistant human HCT15 cells at 1 uM by thymidine incorporation assay. Format: functional. The method, boiled down: (§2)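 HCT-116 cells were grown in IMDM and HCT-15 in RPMI 1640, each with L-glutamine, 10% FBS and penicillin-streptomycin, at 3000 cells/well. Compound was applied at 1 µM in 1% DMSO for 72 h total, with 3H-thymidine added for the final 16 h. Percent growth inhibition versus DMSO controls was scintillation-counted, averaging three wells in each of three assays.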

The test system of assay [5] is HCT-116. In words: Cytotoxicity against multidrug-resistant human HCT116 cells at 1 uM by thymidine incorporation assay. Format: functional. The method, boiled down:
as §2

Assay [6] concerns HCT-116. In words: Selectivity for multidrug-resistant human HCT116 cells over human WS1 cells. Type of assay: functional.
For assay [7], the system named is HCT-15. The experiment in a line: Selectivity for multidrug-resistant human HCT15 cells over human WS1 cells. Type of assay: functional.

Peptide text beside a SMILES is read from it. Some results are limits rather than exact numbers.

On to `Nc1ccn([C@@H]2O[C@H](CO)[C@@H](O)C2(F)F)c(=O)n1` [GEMCITABINE], for which the IC50 was 200 µM in assay [1], 14.3 µM in the assay with HCT-116 [2] and 11.8 µM in the assay on HCT-15 [3].

Consider `CC(C)C[C@@H]1NC(=O)[C@H](Cc2ccccc2)NC(=O)[C@H](CC(C)C)NC(=O)[C@@H](C(C)C)NC(=O)[C@H](CC(C)C)NC1=O` (HELM PEPTIDE1{F.L.L.[dV].L}$PEPTIDE1,PEPTIDE1,1:R1-5:R2$$$V2.0), for which the IC50 in assay [1] came out at 20 µM; in the assay with HCT-116 [2] it was 1.3 µM; with HCT-15 [3], 0.8 µM. Further, the inhibition at 1 µM in the assay with HCT-15 [4] and in the assay on HCT-116 [5] was 48% throughout.

As to `CC(C)C[C@@H]1NC(=O)[C@H](C(C)C)NC(=O)[C@H](CC(C)C)NC(=O)[C@@H](CC(C)C)N(C)C(=O)[C@H](Cc2ccccc2)NC1=O` (HELM PEPTIDE1{[CC(C)C[C@H](C(=O)[*:2])N(C)[*:1]].L.V.L.F}$PEPTIDE1,PEPTIDE1,1:R1-5:R2$$$V2.0), the IC50 is 200 µM in assay [1], 2 µM with HCT-116 [2] and 1.2 µM in the assay on HCT-15 [3]. For the same molecule, the inhibition at 1 µM in the assay on HCT-15 [4] turned out to be 48%; in the assay on HCT-116 [5], 42%.

With `CC(C)C[C@@H]1NC(=O)[C@H](C(C)C)NC(=O)[C@H](CC(C)C)N(C)C(=O)[C@@H](CC(C)C)NC(=O)[C@@H](Cc2ccccc2)NC1=O` (HELM PEPTIDE1{[dL].[meL].V.L.[dF]}$PEPTIDE1,PEPTIDE1,1:R1-5:R2$$$V2.0), the IC50 in assay [1] was 136 µM; in the assay on HCT-116 [2], 0.7 µM; in the assay on HCT-15 [3], 2.2 µM. The inhibition at 1 µM was found to be 42% with HCT-15 [4] and 64% in the assay on HCT-116 [5].

In the case of `CC(C)C[C@@H]1NC(=O)[C@H](CC(C)C)NC(=O)[C@@H](Cc2ccc(O)cc2)NC(=O)[C@H](CC(C)C)NC(=O)[C@H](C(C)C)NC1=O` (HELM PEPTIDE1{L.L.V.L.[dY]}$PEPTIDE1,PEPTIDE1,1:R1-5:R2$$$V2.0), the figures for the IC50 (in assay [1]; in the assay on HCT-116 [2]; with HCT-15 [3]) were 200 µM, 1.5 µM and 1 µM, respectively. Moreover, the inhibition at 1 µM in the assay with HCT-15 [4] amounted to 47%; with HCT-116 [5], 45%.

As to `CC(C)C[C@@H]1NC(=O)[C@H](Cc2ccccc2)NC(=O)[C@@H](CC(C)C)N(C)C(=O)[C@H](C(C)C)NC(=O)[C@H](CC(C)C)NC1=O` (HELM PEPTIDE1{F.L.L.V.[CC(C)C[C@H](C(=O)[*:2])N(C)[*:1]]}$PEPTIDE1,PEPTIDE1,1:R1-5:R2$$$V2.0), the results for the inhibition at 1 µM with HCT-15 [4] and in the assay on HCT-116 [5] were 33% and 25%, respectively. The IC50 in the assay with HCT-116 [2] and with HCT-15 [3] was greater than 50 µM each time.

As for `CC(C)C[C@@H]1NC(=O)[C@H](Cc2ccccc2)NC(=O)[C@@H](CC(C)C)NC(=O)[C@H](C(C)C)NC(=O)[C@H](CC(C)C)NC1=O` (HELM PEPTIDE1{F.L.L.V.[dL]}$PEPTIDE1,PEPTIDE1,1:R1-5:R2$$$V2.0), the inhibition at 1 µM in the assay with HCT-15 [4] was 10%; in the assay with HCT-116 [5], 18%. In addition, the half-inhibitory concentration (IC50) in the assay with HCT-116 [2] and in the assay on HCT-15 [3] was greater than 50 µM in each case.

With `CC(C)C[C@@H]1NC(=O)[C@H](Cc2ccccc2)NC(=O)[C@H](CC(C)C)NC(=O)[C@@H](C(C)C)N(C)C(=O)[C@H](CC2CCCCC2)NC1=O` (HELM PEPTIDE1{[Cha].[CC(C)[C@H](C(=O)[*:2])N(C)[*:1]].L.F.L}$PEPTIDE1,PEPTIDE1,1:R1-5:R2$$$V2.0), the figures for the IC50 (in assay [1]; in the assay with HCT-116 [2]; in the assay on HCT-15 [3]) were 4 µM, 2.1 µM and 0.8 µM, respectively. For the same molecule, the inhibition at 1 µM is 60% in the assay on HCT-15 [4] and 48% with HCT-116 [5].

With `CC(C)C[C@@H]1NC(=O)[C@H](CC(C)C)NC(=O)[C@H](Cc2ccccc2)N(C)C(=O)[C@H](CC(C)C)NC(=O)[C@H](C(C)C)NC1=O` (HELM PEPTIDE1{[meF].L.L.V.L}$PEPTIDE1,PEPTIDE1,1:R1-5:R2$$$V2.0), the results for the inhibition at 1 µM in the assay on HCT-15 [4] and with HCT-116 [5] were 18% and 2%, respectively. Also, the IC50 in the assay on HCT-116 [2] and in the assay on HCT-15 [3] was greater than 50 µM throughout.

In the case of `CC(C)C[C@@H]1NC(=O)[C@H](C(C)C)NC(=O)[C@H](CC(C)C)NC(=O)[C@H](CC(C)C)N(C)C(=O)[C@H](Cc2ccccc2)NC1=O` (HELM PEPTIDE1{F.[meL].L.V.L}$PEPTIDE1,PEPTIDE1,1:R1-5:R2$$$V2.0), the IC50 in assay [1] is 200 µM; in the assay with HCT-116 [2] it was 0.8 µM; with HCT-15 [3], 4.5 µM. In addition, the inhibition at 1 µM in the assay on HCT-15 [4] is 35%; with HCT-116 [5], 59%.

Regarding `CC(C)C[C@@H]1NC(=O)[C@H](Cc2ccccc2)NC(=O)[C@@H](Cc2ccccc2)N(C)C(=O)[C@H](C(C)C)NC(=O)[C@H](CC(C)C)NC1=O`, the IC50 in assay [1] is 200 µM; in the assay on HCT-116 [2], 0.8 µM; with HCT-15 [3], 0.7 µM. For the same molecule, the inhibition at 1 µM in the assay on HCT-15 [4] was 57%; in the assay with HCT-116 [5], 59%. For the same molecule, the “Ratio IC50” value in the assay with HCT-116 [6] and in the assay on HCT-15 [7] was greater than 250 each time.

Consider `CC(C)C[C@@H]1NC(=O)[C@H](Cc2ccccc2)NC(=O)[C@H](CC(C)C)NC(=O)[C@H](C(C)C)NC(=O)[C@H](CC(C)C)NC1=O` (HELM PEPTIDE1{F.L.L.V.L}$PEPTIDE1,PEPTIDE1,1:R1-5:R2$$$V2.0), for which the IC50 in assay [1] was 200 µM; in the assay with HCT-116 [2], 25 µM; with HCT-15 [3], 46 µM. Also, the inhibition at 1 µM in the assay with HCT-15 [4] is 10%; in the assay with HCT-116 [5], 28%.

Values taken from ChEMBL document CHEMBL1140733, “Comprehensive study of sansalvamide A derivatives and their structure-activity relationships against drug-resistant colon cancer cell lines” (J Med Chem, 2008).
